High-throughput results from PubChem.
UPR CHOP act – activators of apoptotic CHOP UPR arm, primary screen, cell-based, CHO-CHOP luciferase reporter, luminescence, uHTS; UPR activation; percent of tunicamycin response over DMSO baseline; AID 449763, 2010; activation, % at 10 µM; actives 0.34% (n = 330,000);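 active means at 10 µM dose, activation of 40% or more, normalized to positive control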
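Assay system: CHO-CHOP cells, stable luciferase reporter of PERK-eIF2a-CHOP signalling / Buffer or medium: F12 plus 10% serum / Compound dosing: one dose, 10 µM in 0.5% DMSO / Times: 6 h compound treatment, 37 °C / Technique: luciferase luminescence / Read-out: % reporter activation, DMSO baseline versus tunicamycin full activation / Benchmarks: tunicamycin and DMSO controls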
Dynein transport – inhibitors of GR-EGFP nuclear translocation, primary screen, dynein cargo transport inhibitor project, imaging, high-content, 3617.4 mouse cells; test concentration mostly 20 µM; stimulated with dexamethasone, 1 µM; hits give low values; z-score, hits read low; actives 0.47% (n = 220,000); AID 1381, 2008;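 active means plate z-score of nuclear minus cytoplasmic receptor signal below a set negative limit, without overly bright fluorescence or cell loss, cut at about -3.5 in these data, passing the limit was not always enough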;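 further: z-score of nuclear minus cytoplasmic ring GR-EGFP intensity difference per well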
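Also added: dexamethasone, 1.0 µM final. Medium: tet-free, stripped-serum medium. Detection: fixed, Hoechst-stained cells imaged at 10x for EGFP. Read-out: nuclear-to-cytoplasmic GR-EGFP distribution per well. Times: induction 48 h, compound 1 h, agonist 30 min.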
pCIP destab – p/CIP-EGFP fusion destabilizers, primary screen, fluorescence, F442A cells | decrease of EGFP signal, % at 10 µM | actives 0.01% (n = 290,000) | 16 h;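 active means EGFP signal decrease of at least 30% at 10 µM or well 3 SD below plate mean, unless failing retest; inactive means the rest, including hits failing retest or dose response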
B2AR ag – beta2AR agonists driving receptor internalization, primary screen, cell-based, FAP fluorogen, flow cytometry; Beta-2 adrenergic receptor (Homo sapiens), P07550; Am2.2-beta2AR cells; response, % (no concentration beside the values); actives 0.43% (n = 340,000); AID 504454, 2011;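 active means response above a set limit, near 3 SD of response in nonfluorescent compounds, cut at about 42% in these data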
CHOP inh – inhibitors of CHOP promoter induction, primary screen, cell-based, unfolded protein response, luciferase reporter; actives 3.8% (n = 220,000); inhibition, % at 10 µM; CHO-K1 CHOP-promoter luciferase, tunicamycin-induced, 15-18 h;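 active means compounds that reduced the stress-induced luciferase reporter signal by more than about 70% of percent inhibition, limit read from the data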
UPR XBP1 act – activators of adaptive XBP1 UPR arm, primary screen, cell-based, CHO-XBP1 luciferase reporter, luminescence, uHTS; actives 0.33% (n = 330,000); AID 463104, 2010; IRE1-XBP1 UPR activation; percent of tunicamycin response, DMSO as zero; activation, % at 20 µM;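 active means versus positive control, 20 µM dose yields 30% or more activation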
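Test system: CHO-XBP1 luciferase reporter cells | Buffer or medium: Serum-containing F12 medium, 10% FBS | Schedule: 6 h compound exposure at 37 °C, 5% CO2 | Detection: Steady-Glo luciferase glow luminescence, 10 min after reagent addition | Read-out basis: Activation, % of tunicamycin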
CHOP inh conf – retest of CHOP induction inhibitors, confirmation, cell-based. AID 504437, 2011. shares compounds with CHOP inh. CHO-CHOP promoter luciferase reporter, tunicamycin-induced, luminescence. inhibition, % at 10 µM. actives 45% (n = 2,100);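 active means mean of three repeat readings of reporter signal inhibition above a set limit, cut at about 70% in these data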
Numbers stand for hits; – = inactive; · = no result given. This is one part of a sample in which hits are shown more often than they occur.

SMILES | UPR CHOP act | Dynein transport | pCIP destab | B2AR ag | CHOP inh | UPR XBP1 act | CHOP inh conf
CC(=O)Nc1sc(N/N=C/c2ccc(C)cc2)nc1-c1ccc(C)cc1 | – | – | – | – | – | – | ·
O=C(CSc1nc2ncccc2[nH]1)Nc1ccc2c(c1)OCO2 | – | – | – | – | – | – | ·
CN(c1ccccc1)C1CCCCC1NS(=O)(=O)c1ccc(Cl)cc1 (stereo unspecified) | – | – | – | – | 96 | – | –
Cc1cccc(/C=C/C(=O)c2cc(Br)ccc(=O)c2O)c1 | – | – | – | – | 102 | – | 100
Cn1ncc2c(O/N=C(\N)c3ccc(C(C)(C)C)cc3)ncnc21 | – | – | – | 49 | 99 | – | 85
Cc1ccc(NC(=O)C2OCCc3ccccc32)cc1 (stereo unspecified) | – | – | – | – | – | – | ·
COc1ccc(-n2cccc2/C=C2\C(=N)N3N=C(c4ccco4)SC3=NC2=O)cc1 | – | – | – | – | 102 | – | –
CCOC(=O)c1[nH]ncc1CN1CCCC(C(=O)c2cc(Cl)ccc2OC)C1 (stereo unspecified) | – | – | – | – | – | – | ·
Cc1ccc(NC(=O)c2ncn(CC(=O)NCc3nc4ccccc4[nH]3)n2)cc1C | – | · | · | – | · | – | ·
Cc1ccc(-c2nc(C(Cl)Cl)c3ccccc3n2)cc1 | – | – | – | – | 103 | – | 100
Cc1ccc(C(C)C)c(O)c1C(=O)O | · | · | · | – | · | · | ·
O=C(Oc1ccc(O)cc1)C12CC3CC(CC(C3)C1)C2 | – | – | – | – | 106 | – | 116
CCOC(=O)c1ccc(-n2c(C)nc3c(cnn3-c3ccccc3Cl)c2=O)cc1 | – | – | – | – | – | – | ·
Cc1cccc(N/C(N)=N/c2nc(C)c(Cc3ccccc3)c(=O)[nH]2)c1 | – | – | – | – | 101.1 | – | –
CC(=O)Oc1oc(-c2ccccc2)nc1/C=N/c1ccccn1 | – | – | – | 64.5 | 100.6 | – | –
Cn1c(/C(C#N)=C(\O)c2ccccc2Cl)nc2ccccc21 | – | · | · | – | · | – | ·
Cc1ccc(COc2ccc(Br)cc2/C=N/O)cc1 | – | – | – | – | 109.7 | – | 104.5
CCc1nnc(NS(=O)(=O)c2ccc(NC(=S)NC(=O)/C=C/c3ccc(C(C)C)cc3)cc2)s1 | – | – | – | – | 104.7 | – | 117.7
COc1ccc(NS(=O)(=O)c2ccc3oc4ccccc4c3c2)cn1 | – | – | – | – | 97 | – | –
COc1ccc(C(=O)NNC(=S)NC(=O)c2cc(-c3ccccc3)nc3ccccc23)cc1 | – | – | – | – | – | – | ·
Cc1ccc(C(=O)CCC(=O)Nc2cccc(C(F)(F)F)c2)cc1 | – | – | – | – | 102 | – | –
CCc1ccc2c(c1)C(c1ccc([N+](=O)[O-])cc1)=NNC(c1ccc(C)cc1)=N2 | – | – | – | – | 97 | – | 83
Clc1ccc2ncc(-c3nnnn3-c3ccccc3)c(-c3ccccc3)c2c1 | – | – | – | – | 107 | – | –
O=C(Nc1ccncc1)c1cccc(S(=O)(=O)N2CCCC2)c1 | – | · | – | – | · | – | ·
CC1(NC(=O)Nc2cc([N+](=O)[O-])ccc2O)CCS(=O)(=O)C1 (stereo unspecified) | – | · | · | – | · | – | ·
SMILES | UPR CHOP act | Dynein transport | pCIP destab | B2AR ag | CHOP inh | UPR XBP1 act | CHOP inh conf
CC(C)N(Cc1ccccc1)S(=O)(=O)c1ccc2c(c1)NC(=O)CO2 | – | · | – | – | · | – | ·
CCSc1nc(-c2ccccc2)nc(C(Cl)Cl)n1 | – | – | – | – | 106 | – | 84
O=C(O)CSC1CC(=O)N(c2ccc(Br)cc2)C1=O (stereo unspecified) | – | · | – | – | · | – | ·
C=CCn1c(=O)c(C(=O)Nc2ccccc2O)c(O)c2ccccc21 | – | – | – | – | 104 | – | –
CCc1n[nH]c(=S)n1/N=C/c1cc(Br)c(O)c(OC)c1 | – | – | – | – | – | – | ·
CCN(CC)C(=S)Sc1c(-c2ccccc2)c2cc(Cl)ccc2[nH]c1=O | – | – | – | – | 97 | – | –
Cc1cccc(-c2nsc(SCC(=O)Nc3ccc4c(c3)OCO4)n2)c1 | – | – | – | – | – | – | ·
Cc1ccc(C)c(OCC(=O)Nc2nonc2NC(=O)COc2cc(C)ccc2C)c1 | – | – | – | – | 101 | – | –
Oc1ccc(Cl)cc1-c1cc(-c2cccc(Br)c2)n[nH]1 | – | – | – | – | 101 | – | –
C=CCOC(=O)C1=C(C)NC(SCC(=O)Nc2nccs2)=C(C#N)C1c1ccc(Cl)cc1 (stereo unspecified) | – | – | – | – | 106 | – | 132
O=C(COC(=O)/C=C/C(=O)OCC(=O)NC12CC3CC(CC(C3)C1)C2)NC12CC3CC(CC(C3)C1)C2 | – | – | – | – | 105 | – | –
CCOc1ccc(-c2nnn(CC(=O)Nc3cccc(OC)c3)n2)cc1OCC | – | – | – | – | – | – | ·
COCCOc1ccc(C(F)(F)F)cc1NC(=O)c1ccccc1F | – | – | – | – | – | – | ·
O=Cc1ccc(Sc2ncccn2)o1 | · | – | – | – | – | · | ·
Cc1cc(C)cc(Oc2ccccc2C=O)c1 | – | – | – | – | 99 | – | –
CCOc1ccc(N2C(=O)/C(=C\c3ccc(O)c(OC)c3)S(=O)(=O)C2c2cccc([N+](=O)[O-])c2)cc1 (stereo unspecified) | – | – | – | – | 104 | – | 80
CC(C)=CCc1c(O)c(CC=C(C)C)c2c(c1O)C(=O)CC(c1ccc(O)cc1)O2 (stereo unspecified) | – | – | – | – | 101 | – | 73
Cc1nn(-c2ccccc2)c2c1C(c1ccc(F)cc1F)C(C#N)=C(N)O2 (stereo unspecified) | – | – | – | – | 99 | – | –
COc1ccc(-c2nc(CC(=O)Nc3cccc(S(=O)(=O)NC4=NCCC4)c3)cs2)cc1 | – | · | · | – | · | – | ·
Brc1ccc(C2Nc3cccc4cccc(c34)N2)s1 | · | – | – | – | 104.4 | · | –
CCn1nnnc1SCC(=O)Nc1nc2ccccc2s1 | – | – | – | – | – | – | ·
CCCCC(CC)COC1(c2ccccc2)OC(=O)c2ccccc21 (stereo unspecified) | – | – | – | – | – | – | ·
COc1ccc([C@@H]2CC(=O)c3c(O)cc(O)cc3O2)cc1O | – | · | · | – | · | – | ·
